H69AR inhibit – blocks growth of human H69AR lung tumor cells | AID 598 | viability, % at 10 µM | H69AR lung tumor viability, ATP luminescence, 72 h; stronger effect = lower value | hit rate 6% among 85,000;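 active = viability at or below 40%; inactive = viability above 40%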;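 also: multidrug resistant small cell line overexpressing MRP-1 efflux transporter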
PTEN del growth – PTEN-deleted cell growth suppression | HCT116 PTEN-null viability, CellTiter-Glo, 60 h; stronger effect = lower value | viability, % at 10 µM | hit rate 1.2% among 140,000 | AID 827;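 active = viability at or below a set limit, 4 SD under the median of all tested compounds, cut at about 3.7% in these data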;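 also: PTEN knockout HCT116 line with beta catenin targeted HCT116 as companion control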
HUVEC inhibit – blocks proliferation of human endothelial cells. HUVEC proliferation, CellTiter-Glo luminescence, 72 h; stronger effect = lower value. viability, % at 10 µM (by protocol). hit rate 1.1% among 86,000. AID 648;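 active = viability at or below 30%; inactive = viability above 30%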
Fibroblast inh – blocks proliferation of human lung fibroblasts; LL 47 human lung fibroblast viability, ATP luminescence; stronger effect = lower value; viability, % at 10 µM; hit rate 1.1% among 85,000;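 active = viability at or below 50% in the single dose screen; inactive = viability above 50%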;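 also: compound exposure lasted 72 h before the ATP readout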
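Material: human lung fibroblast line LL 47, low passage; Evaluation: viability percentage against median untreated-cell control; Buffer or medium: 15% FBS in IMEM; Incubation: 72 h compound exposure at 37 °C after overnight plating; Dosing: 0.1% DMSO in all compound wells; Measured by: CellTiter-Glo luminescence.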
HCT116 bCat-KO – beta-catenin-lacking colon tumor cell growth suppression; AID 818; viability, % at 10 µM; HCT116 beta-catenin knockout viability, CellTiter-Glo, 60 h; stronger effect = lower value; hit rate 1.5% among 140,000;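 active = viability at or under a set limit, the compound median less 4 SD, cut at about 6% in these data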
A number is an active result; n = inactive; x = not tested or not shown. Many of the other results were omitted from the sample, so hits are more common in it than they were.

SMILES	H69AR inhibit	PTEN del growth	HUVEC inhibit	Fibroblast inh	HCT116 bCat-KO
O=C(Oc1cccc2ccccc12)c1ccco1	n	n	n	n	n
O=C(COC(=O)CNC(=O)c1sc2ccccc2c1Cl)Nc1c(Cl)cc(Cl)cc1Cl	x	n	x	x	n
COc1ccccc1Nc1nc(N)nc(CN2CCC(Cc3ccccc3)CC2)n1	39.7	n	n	n	n
Cc1ccc(N=Cc2cccc(O)c2O)c(C)c1	x	2.0	x	x	1.9
O=C(NC1CCCCC1)C1CCC(CNS(=O)(=O)c2cccc3nsnc23)CC1 (stereo not drawn)	n	n	n	n	n
Cc1cc(NC(=O)CSc2ccc(-c3nc4cc(C)c(C)cc4[nH]3)cn2)no1	n	n	n	n	n
COc1ccccc1Oc1nc2c(c(=O)n(Cc3ccccc3F)c(=O)n2C)n1C	40	n	n	n	n
O=C(NCc1ccccn1)c1c(O)c2cccc3c2n(c1=O)CC3	n	0.6	n	n	0.9
CSc1ccccc1NC(=O)Nc1ccc(Cl)cc1	35	n	n	n	n
CCn1c(SCc2c(Cl)cccc2Cl)nnc1-c1nn(-c2ccccc2)ccc1=O	x	n	x	x	n
CCCCC1=C([O-])C2N=CC=CC2=[N+](c2ccccn2)C1=O (stereo not drawn)	x	n	x	x	n
COc1ccc(OCCn2c(=N)n(CCO)c3ccccc32)cc1	n	n	n	n	n
CCOC(=O)C1CCN(Cc2ccc(O)c3ncccc23)CC1	1.1	1.9	n	n	3.0
CCC(=O)Oc1ccc(C(=O)Nc2c[nH]c(=O)[nH]c2=O)cc1	x	n	x	x	n
O=C(c1ccco1)N1CCN(C(=O)N2c3ccccc3Sc3ccccc32)CC1	32	n	n	n	n
Cc1cc(C)c(C)c(S(=O)(=O)N2CCN(CC(=O)Nc3sccc3C#N)CC2)c1C	x	n	x	x	n
CCOc1ccc2nc(SCC(=O)Nc3ccc4c(c3)OCCO4)[nH]c2c1	n	n	n	n	n
CSc1nc2sc3c(c2c2nncn12)CCC3	n	n	n	n	n
O=C(Nc1ncc(Cc2cccc(Cl)c2)s1)c1cccs1	35	n	n	n	n
Cc1ccc(Cl)cc1N1CCN(C(=O)Cc2c(C(=O)O)[nH]c3ccccc23)CC1	n	n	n	n	n
Cc1cccc(C)c1NC(=O)c1cn(-c2ccccc2)nc1-c1ccccc1	x	n	x	x	n
O=C(C1=NNCC1c1ccc(Cl)cc1)C1CO1 (stereo not drawn)	x	2.1	x	x	2.2
CCN(CC)CCNC(=O)c1c(C)n(-c2ccccc2)c2cc(Br)c(OC)cc12	25.4	n	6.1	n	n
O=[N+]([O-])c1cc(S(=O)(=O)C(F)(F)F)ccc1Sc1nc2ccccc2s1	x	1.5	x	x	1.6
Cc1ccccc1Cc1c(C)nc2c(C(=O)NCc3ccco3)cnn2c1C	40	n	n	n	n
SMILES	H69AR inhibit	PTEN del growth	HUVEC inhibit	Fibroblast inh	HCT116 bCat-KO
CC(=O)c1c(C)[nH]c(C(=O)CSc2nc3ccccc3c(=O)n2CCCN2CCOCC2)c1C	n	n	n	n	n
O=C(CN1N=C(c2ccccc2)CCC1=O)NCCCN1CCc2ccccc2C1	x	n	x	x	n
COc1cc2cc(CN(Cc3nnnn3Cc3ccco3)C3CCCCC3)c(=O)[nH]c2cc1OC	n	n	n	n	n
O=c1c(F)cn(C2CCCO2)c(=O)n1Cc1c(Cl)cccc1Cl (stereo not drawn)	28.3	n	n	n	n
Cc1nc([N+](=O)[O-])c(N2CCN(Cc3ccccc3)CC2)n1Cc1ccccc1	n	n	n	n	n
Fc1cccc(Nc2ncnc3c2cnn3-c2ccccc2)c1	14	x	n	n	x
Cc1nc(C)c(-c2csc(Nc3cccnc3)n2)s1	n	n	n	31	n
O=C(CSc1nnc(-c2cccnc2)s1)Nc1ccc(C(=O)O)cc1	x	n	x	x	n
Cc1ccc(C(C[N+](=O)[O-])n2nc(C)cc2C)cc1 (stereo not drawn)	x	1.9	x	x	3.9
Cc1cccc(N2CCN(C(=O)c3cn(C)c(=O)c4c3c3ccccc3n4C)CC2)c1C	31	n	n	n	n
Cc1ccc(CNC(=O)[C@H]2C[C@@H]2[C@H](NP(=O)(c2ccccc2)c2ccccc2)c2ccccc2)o1	x	n	x	x	n
CN1CCN(S(=O)(=O)c2ccc(Br)c3nsnc23)CC1	2.9	n	n	n	n
Cn1c(CCN2CCN(c3ccccc3)CC2)nc2cc(NC(=O)c3ccco3)ccc21	21.2	n	n	n	n

Bioassay records (PubChem)
